The text below walks through data of ChEMBL document CHEMBL2176974, “A bactericidal guanidinomethyl biaryl that alters the dynamics of bacterial FtsZ polymerization” (J Med Chem, 2012).

Molecules are shown by their SMILES. Positions count from the first letter of the chain named. Values after ≈ are worked out from the molar mass of the structure shown. Active and inactive are the calls of the source. The rule behind the calls is not given here.

Test [1] concerns T1, Cell division protein FtsZ (Staphylococcus aureus), P0A031 [I228R].
T1 sequence (whole entry): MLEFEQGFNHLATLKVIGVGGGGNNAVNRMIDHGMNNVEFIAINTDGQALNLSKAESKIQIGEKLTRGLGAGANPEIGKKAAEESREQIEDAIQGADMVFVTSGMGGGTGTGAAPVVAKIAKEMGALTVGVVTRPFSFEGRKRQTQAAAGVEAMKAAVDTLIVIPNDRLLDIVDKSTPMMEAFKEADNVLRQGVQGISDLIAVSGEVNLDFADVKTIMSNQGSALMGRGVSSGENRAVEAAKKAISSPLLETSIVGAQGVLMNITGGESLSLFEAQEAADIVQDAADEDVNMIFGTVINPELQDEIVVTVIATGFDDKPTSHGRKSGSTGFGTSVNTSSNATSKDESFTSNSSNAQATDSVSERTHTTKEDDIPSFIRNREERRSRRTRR
Put plainly: Binding affinity to Staphylococcus aureus FtsZ I228R mutant self-polymerization at 20 ug/mL by microtiter plate-based light scattering assay.

Test [2] concerns the target T2, Cell division protein FtsZ (Escherichia coli K-12, UniProt P0A9A6).
T2 sequence (P0A9A6 whole entry): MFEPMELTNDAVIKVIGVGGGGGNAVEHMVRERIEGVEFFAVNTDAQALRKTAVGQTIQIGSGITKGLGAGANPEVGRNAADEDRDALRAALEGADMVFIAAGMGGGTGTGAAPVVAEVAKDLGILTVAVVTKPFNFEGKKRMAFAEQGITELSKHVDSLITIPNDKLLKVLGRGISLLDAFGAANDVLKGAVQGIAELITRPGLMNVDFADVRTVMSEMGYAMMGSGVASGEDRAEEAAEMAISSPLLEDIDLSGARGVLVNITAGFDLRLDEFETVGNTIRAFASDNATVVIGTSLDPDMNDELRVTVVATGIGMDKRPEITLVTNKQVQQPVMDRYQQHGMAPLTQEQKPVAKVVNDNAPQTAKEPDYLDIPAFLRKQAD
Description: Binding affinity to Escherichia coli FtsZ at 25 degC by fluorescence anisotropy assay. To be noted: read-out: Kd. On the technique in general: Fluorescence polarisation rises when a labelled molecule tumbles more slowly, as on binding a larger partner.

Test [3] has as its target T3, Cell division protein FtsZ (Escherichia coli K-12) (UniProt P0A9A6).
T3 sequence (whole entry): T2 sequence (P0A9A6 whole entry)
Put plainly: Stimulation of Escherichia coli FtsZ assembly at 20 ug/mL by transmission electron microscopy. The essentials:
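EcFtsZ was polymerized with 20 μg/mL compound (10 μM protein, 1 mM GTP, 10 mM CaCl₂, Tris/KCl/Mg acetate buffer pH 7.4). The reaction was diluted 1:10 in polymerization buffer at room temperature and applied to glow-discharged Formvar/carbon copper grids. Grids were negatively stained 1 min with 1% phosphotungstic acid and imaged by TEM at 80 kV.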

In a further test the test system is Klebsiella pneumoniae. Description: Antimicrobial activity against Klebsiella pneumoniae ATCC 13883 incubated for 24 hrs by broth microdilution method. The class given is functional. As to conditions: ATCC 13883, 24 h. The essentials: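 CLSI broth microdilution. Log-phase bacteria at 10⁵ CFU/mL were added to 2-fold serial dilutions (64 to 0.016 μg/mL) in cation-adjusted Mueller-Hinton broth. Plates were incubated aerobically for 24 h at 37 °C and growth was read as OD600. MIC is the lowest concentration giving 90% growth inhibition.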
(In broth dilution the organism is exposed to a series of concentrations in liquid medium.)

Another test has as its system Enterococcus faecalis. Put plainly: microbe, parasite or virus in culture. The format is functional. To be noted: ATCC 51575, 24 h.
A short description of test [4]: Selectivity index, ratio of Kd for Enterococcus faecalis FtsZ to Kd for Escherichia coli FtsZ. The essentials: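 Buffer was 50 mM Tris·HCl pH 7.4, 50 mM KCl, 2 mM magnesium acetate. Kd came from nonlinear least-squares fits, and the index is the ratio of the two Kd values.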
For test [5], the system named is Staphylococcus aureus. Description: Antimicrobial effect against methicillin-sensitive Staphylococcus aureus 8325-4 assessed as changes in MIC measured after 12 incubation cycles by stepwise broth microdilution method relative to initial compound MIC. The class given is functional, organism-based. An outline of the steps:
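Stepwise resistance selection. S. aureus 8325-4 at 10⁵ CFU/mL was inoculated into 2-fold increasing compound concentrations and incubated 24 h at 37 °C. Aliquots from the well with the highest concentration still showing growth (2-fold below MIC) seeded a new serial 2-fold dilution plate. This was repeated for multiple cycles, with MIC determined each cycle.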

The subject of another test is Streptococcus agalactiae. Description: Antimicrobial activity against Streptococcus agalactiae Strep B ATCC 12386 incubated for 24 hrs by broth microdilution method. The class given is functional. To be noted: Strep B ATCC 12386, 24 h. An outline of the steps:
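CLSI broth microdilution. Log-phase bacteria at 10⁵ CFU/mL were exposed to 2-fold serial dilutions (64 to 0.016 μg/mL) in cation-adjusted Mueller-Hinton broth, 5% defibrinated sheep blood added for Streptococcus. Incubated aerobically 24 h at 37 °C. Growth read as OD600; MIC taken as the lowest concentration giving 90% growth inhibition.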

Test [6] relates to Staphylococcus aureus. Put plainly: microbe, parasite or virus in culture. As to conditions: ATCC 33591, 24 h. The class given is functional.
The target in test [7] is T4, Cell division protein FtsZ (Staphylococcus aureus, UniProt P0A031).
T4 sequence (P0A031 whole entry): T1 sequence (whole entry) with R228I
Put plainly: Binding affinity to Staphylococcus aureus FtsZ expressed in Escherichia coli BL21 (DE3) at 25 degC by fluorescence anisotropy assay. As to conditions: read-out: Kd. The essentials: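 Intrinsic compound fluorescence anisotropy. Compound at 5 μM was titrated with 0–25 μM FtsZ in 50 mM Tris·HCl pH 7.4, 50 mM KCl, 2 mM magnesium acetate. Samples were incubated 5 min at 25 °C, excited at 245 nm with emission at 318 nm, and G-corrected. Runs were in triplicate and averaged. Kd was obtained by nonlinear least-squares fit. SaFtsZ was expressed in E. coli BL21(DE3) and purified by ammonium sulfate, MonoQ and Superdex-200.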

Test [8] in a line: Binding affinity to Enterococcus faecalis FtsZ at 25 degC by fluorescence anisotropy assay. To be noted: read-out: Kd.
The subject of test [9] is Staphylococcus aureus. Put plainly: Potency index, ratio of vancomycin to compound bactericidal effect in methicillin-sensitive Staphylococcus aureus 8325-4 at 8 times MIC by time kill study. The class given is functional.
In test [10] the test system is Staphylococcus aureus. Put plainly: Bactericidal activity against methicillin-sensitive Staphylococcus aureus 8325-4 at 8 times MIC measured 2 hrs post dose for 24 hrs assessed as log reduction in bacterial CFU by time kill study. The format is functional. The essentials: (§1)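 Exponentially growing S. aureus 8325-4 was diluted in CAMH broth to 10⁵–10⁶ CFU/mL. […] Samples taken at 2, 4 and 6 h were pelleted or diluted, then plated on TSA. Colonies were counted after 24 h at 37 °C. Points are the mean of two independent measurements.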

For test [11], the system named is Staphylococcus aureus. Description: Bactericidal activity against methicillin-sensitive Staphylococcus aureus 8325-4 at 8 times MIC measured within 6 hrs post dose for 24 hrs assessed as log reduction in bacterial CFU by time kill study. The format is functional. An outline of the steps:
as §1

`CC(C)(C)c1ccc(-c2cccc(CNC(=N)N)c2)cc1`: the outcome (in [1]; in [3]; in the test with Staphylococcus aureus [5]) was Active. The results for the Kd in test [2], in test [7] and in [8] were 3.8 µM, 3.5 µM and 21.8 µM, respectively. The MIC in the test on Klebsiella pneumoniae was found to be 32 mg/L (≈ 114 µM); against Enterococcus faecalis, 4 mg/L (≈ 14.2 µM); with Streptococcus agalactiae it was 16 mg/L (≈ 56.9 µM); in the test with Staphylococcus aureus [6] it was 1 mg/L (≈ 3.55 µM). The Ratio in [4] came to 6; in the test on Staphylococcus aureus [9], 100. For the same molecule, the FC came out at 3 with Staphylococcus aureus [10] and 4 in the test on Staphylococcus aureus [11].

For orientation: Kd means a measure of binding affinity in units of concentration.
